# Compound activity as filed in PubChem.
# rCAG binder: r(CAG) repeat RNA binding. TO-PRO-1 dye displacement fluorescence. inhibition, % at 3 µM. actives 1.3% (n = 370,000);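 active means inhibition above the plate cutoff, the mean of all test compounds on that plate plus 3 SD, cut at about 35% in these data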;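 further: 0% = DMSO alone and 100% = 100 µM mitoxantrone as full dye displacement; higher means more dye released from RNA so lower well fluorescence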
# MBD2 inh: inhibitors of human MBD2 binding to methylated oligonucleotide | inhibition, % at 4.4 µM | AID 686964 | Q9UBB5 | actives 0.31% (n = 370,000) | TR-FRET; in the data active means inhibition above about 13%
# UHRF1 binding: blocks human UHRF1 binding to methylated DNA; AID 687016; actives 0.75% (n = 370,000); Q96T88; inhibition, % at 4.4 µM; UHRF1 binding to methylated oligo, TR-FRET; in the data active means inhibition above about 21%;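 further: UHRF1 SRA domain binding a hemimethylated CpG hairpin DNA probe; 0% = median of test compound wells and 100% = reference inhibitor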
# ATG4B inh: blocks human ATG4B protease cleavage of LC3 substrate; Q9Y4P1; ATG4B cleavage of LC3-PLA2, NBD-HPC fluorescence, 1 h; inhibition, % at 8.33 µM; actives 0.51% (n = 340,000); in the data active means inhibition above about 40%
# LEDGF integ inh: blocks HIV-1 LEDGF/p75-dependent DNA integration; TR-FRET IN-LEDGF/p75 DNA integration, Eu/Cy5; actives 0.64% (n = 370,000); inhibition, % at 3.7 µM;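 active means inhibition above the screen-wide mean plus 3 SD, cut at about 13% in these data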;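 further: signal is the Cy5 over europium emission ratio at 671 and 618 nm; 0% = plate median of compound wells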
# CSN inh: inhibitors of human CSN-mediated cullin deneddylation | Q92905 | Purified CSN, SCF-Nedd8-OG deneddylation, fluorescence polarization | inhibition, % at 12.5 µM | actives 0.38% (n = 360,000);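 active means pattern-corrected inhibition above about 35%, with an unprinted fluorescence ratio check between 0.5 and 1.5, limit read from the data, passing the limit was not always enough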;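 further: 0% = enzyme with substrate and 100% = substrate without enzyme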
# Target sequence (Q92905 whole entry, looked up, one chain of several): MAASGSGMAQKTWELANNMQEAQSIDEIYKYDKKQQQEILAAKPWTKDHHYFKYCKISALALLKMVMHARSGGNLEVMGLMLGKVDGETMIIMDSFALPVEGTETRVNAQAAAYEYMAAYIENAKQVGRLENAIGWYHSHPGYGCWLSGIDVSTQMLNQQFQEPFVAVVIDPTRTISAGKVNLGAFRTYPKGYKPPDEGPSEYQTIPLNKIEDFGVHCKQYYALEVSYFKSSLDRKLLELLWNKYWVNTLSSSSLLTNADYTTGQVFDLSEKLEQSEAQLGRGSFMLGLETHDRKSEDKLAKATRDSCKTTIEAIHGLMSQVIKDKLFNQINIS
#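 Assay system: purified human Csn5 enzyme expressed in HEK293T cells; Input: 0.24 nM Csn5 enzyme, final concentration; Reagent: 10 nM SCFSkp2-Nedd8OG; Compound dosing: 12.5 µM single point; Times: reaction 90 min, room temperature; Technique: fluorescence polarization readout.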
# The depositor's hits bear a star; / = not tested or not shown. Only some compounds are listed: those with a hit (about 3.1% of all), similar ones and a draw of the others.
SMILES,rCAG binder,MBD2 inh,UHRF1 binding,ATG4B inh,LEDGF integ inh,CSN inh
CNc1nc(N)c([N+](=O)[O-])c(Nc2ccccc2)n1,/,-1,0,/,0,/
O=C(NCc1ccccn1)C1CCCN(S(=O)(=O)c2cc(Cl)ccc2Cl)C1 (stereo unspecified),/,/,/,4,/,3
CN(CCc1ccccn1)C(=O)c1cc2ccccn2n1,4,1,4,/,-2,/
O=C1N(Cc2cccc(Cl)c2)C[C@@H]2C[C@@H](c3c[nH]c4ccccc34)N3CCC[C@@]123,-8,-2,-2,-6,0,49*
CN1C=C/C(=C\c2cc[n+](C)c3ccccc23)c2ccccc21,16,10,27*,3,2,-5
O=C1c2ccccc2C(=O)N1C/C=C/c1ccccc1,-1,0,-1,-7,-1,-7
CC(C)N1CCc2c(sc(NC(=S)NC(=O)c3ccccc3)c2C#N)C1,2,21*,15,-11,4,40*
N=c1c2c(-c3ccccc3)c(-c3ccccc3)n(Cc3ccccc3)c2ncn1C1CCOCC1,4,-8,-3,/,4,/
Cc1cccc(C(O)c2ncc(-c3ccc4ccccc4c3)[nH]2)c1C (stereo unspecified),4,4,30*,/,-6,3
Cc1ccc(C2=NN(CCC(=O)NC3CCCC3)C(=O)CC2)cc1,-4,2,23*,-11,8,-2
COc1nc(-c2cccs2)cc(-c2ccc(C)cc2)c1C#N,-3,13,22*,-8,1,1
CC1CC(C)CN(C(=O)c2ccc(CSc3nc4ccncc4[nH]3)cc2)C1 (stereo unspecified),2,-9,34*,10,1,-1
O=C(CSc1nnc(-c2ccc(Cl)cc2)n1-c1ccccc1)NN=Cc1c[nH]c2ccccc12,13,2,0,/,3,/
O=C1C2CCCN2C(=S)N1C1CCCCC1 (stereo unspecified),-5,5,1,17,-6,3
Cc1cccc(N2CCN(c3ccc4cc(S(=O)(=O)N5CCCCC5)ccc4n3)CC2)c1C,1,11,23*,-2,1,0
O=C1N[C@@H](Cc2ccccc2)COC(=O)[C@H](Cc2ccc(F)cc2)CC/C=C/C[C@@H]1CC(=O)N(CCO)Cc1ccccc1,1,-6,1,-1,4,0
Fc1ccc(CSc2nnc(CN3CCOCC3)n2-c2ccccc2)c(Cl)c1,-7,-1,43*,-4,0,4
O=C(CSc1nc2ccc([N+](=O)[O-])cc2[nH]1)c1ccc2ccccc2c1,37*,2,-2,-20,2,2
COC(=O)c1ccc2nc(C3CCCCC3)c(CC(C)(C)C)n2c1,3,0,21*,/,-4,0
CCN=C1S/C(=C/c2cc(C)n(-c3ccc(Cl)cc3F)c2C)C(=O)N1CC,/,7,3,/,3,/
O=C(c1cccc(C(F)(F)F)c1)N1CCN(S(=O)(=O)c2ccc(Cl)s2)CC1,-6,2,0,-3,-1,-2
NC(=O)c1ccsc1NC(=O)CSc1n[nH]c(N)n1,5,-4,1,-10,3,2
CC(=O)Nc1cc(-c2cccc(C(=O)NCCN(C)C)c2)cn2c(-c3ccc(F)c(Cl)c3)cnc12,6,-2,1,/,2,82*
CCN(C(=O)C(C)N1C(=O)/C(=C/c2ccco2)SC1=S)C1CCS(=O)(=O)C1 (stereo unspecified),33,-2,31*,-7,49*,34
CCOC(=O)C1=C(C)n2c(s/c(=C3\C(=O)Nc4ccccc43)c2=O)=NC1c1ccc(OC)cc1 (stereo unspecified),29,-1,-6,-10,-5,-4
N#CC(C(=O)NCCc1ccccc1)c1nc2ccccc2nc1N1CCOCC1 (stereo unspecified),2,-3,-5,-5,-2,39*
O=c1[nH][nH]c2c1[C@@H](c1ccc(F)cc1)O[C@H](CCc1ccccc1)C2,14,-6,29*,/,3,-7
COc1ccccc1NC(=O)CSc1nc(O)cc(=O)n1-c1ccccc1OC,40*,-1,1,0,2,0
